# Experimental data of several laboratories.
# Each line is one published result; the experiments were not run side by side.
# Target: Serine/threonine-protein kinase WNK1 (WNK1, Homo sapiens, UniProt Q9H4A3)
Structure (SMILES),read-out,mode,technique,tested at,measurement,value
Nc1ncnc2occ(-c3ccc(NC(=O)Nc4cc(C(F)(F)F)ccc4F)cc3)c12,cell-free assay,inhibitor,,20 µM,remaining signal,87%
FC(F)(F)Oc1cccc(-c2cnc3ccc(-c4ccncc4)nn23)c1,enzyme activity,inhibitor,radiometric,1 µM,activity vs control,105%
CN(c1nccc(-c2cnn3ncccc23)n1)C1CC1,binding,,,1 µM,remaining binding,100%
C[C@@H]1CN(c2cc(-c3nn(C)c4ccc(OC5(C)CC5)cc34)ncn2)C[C@H](C)O1,cell-free assay,,competition with immobilised ligand,1 µM,remaining binding,82%
CS(=O)(=O)Nc1cccc(-c2csc(NC(=O)CSc3nc4nccnc4c(=O)n3CCc3ccccc3)n2)c1,enzyme activity,inhibitor,,10 µM,inhibition,-3%
Cn1cc(Cl)c2c(Oc3c(F)cc(Nc4cc(Cl)nc(N)n4)cc3F)ccnc21,cell-free assay,,competition with immobilised ligand,0.1 µM,remaining binding,98%
COc1cc(Nc2cnc(C#N)c(O[C@H](C)CN(C)C)n2)ncc1-c1cnn(C)c1,enzyme activity,inhibitor,radiometric,10 µM,remaining activity,75%
Cc1ccc(C(=O)NCc2ccsc2)cc1C#Cc1cn(C(C)C)c2ncnc(N)c12,enzyme activity,inhibitor,,1 µM,activity vs control,92%
N[C@@H]1CCN(c2nccc(-c3cnn4ncccc34)n2)C1,binding,,,1 µM,remaining binding,100%
CC(C)(C)c1nc(-c2cccc(NS(=O)(=O)c3c(F)cccc3F)c2F)c(-c2ccnc(N)n2)s1,enzyme activity,inhibitor,radiometric,1 µM,remaining activity,98%
CO[C@@H](C)c1c(Nc2ccc([C@H](N(C)C(=O)C3CCS(=O)(=O)CC3)C(F)(F)F)cc2)cnc2cc(Cl)nn12,cell-free assay,,competition with immobilised ligand,1 µM,remaining binding,100%
CC(C)(O)[C@H]1CC[C@H](Nc2ccc3ncc(-c4cccc(C(F)(F)F)c4)n3n2)CC1,enzyme activity,inhibitor,,1 µM,remaining activity,92.6%
COc1ccc2cc(OCC3(C(=O)O)CN(C(=O)c4ccc(F)cc4)C3)ccc2c1,cell-free assay,,competition with immobilised ligand,1 µM,remaining binding,84%
Cn1cncc1C1=CN(c2ncnc3[nH]cnc23)CCS1,enzyme activity,inhibitor,radiometric,2 µM,inhibition,10.7%
C[C@@H]1CN(c2cc(-c3n[nH]c4ccc(OC5(C)CC5)cc34)ncn2)C[C@H](C)O1,cell-free assay,,competition with immobilised ligand,0.1 µM,remaining binding,89%
O=C(Nc1cnn(-c2csc(C(=O)NC3COC3)c2)c1)Nc1ccccc1Cl,enzyme activity,inhibitor,,5 µM,remaining activity,99.7%
